Legend:
[1] = comparison CNS drug; no reference given; cited from earlier work
MC65 cells [2] = assay: Cellular ROS assay with CM-H2DCFDA in MC65 cells; type: cell-based; settings: CM-H2DCFDA fluorescence, TC- condition, n = 7-8
Method in brief: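 MC65 cells kept in 1 μg/mL tetracycline were washed extensively and plated at 2.5×10^4 cells/well in serum-free, phenol-red-free Opti-MEM without tetracycline. For ROS, cells were PBS-washed, loaded with CM-H2DCFDA and incubated 40 min. Random fluorescence photomicrographs were taken per condition, and intensity was quantified by image analysis, blinded to investigator.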

MC65 cells [3] = settings: cited from earlier work

| SMILES | Log Doct [1] | ROS production of MC65 cells (MC65 cells [2]) | MC65 cell death (MC65 cells [3]) |
| --- | --- | --- | --- |
| CN(C)CCC(c1ccc(Cl)cc1)c1ccccn1 (stereo not drawn) [chlorpheniramine] | 1.25 |  |  |
| Cc1c(C)c2c(c(C)c1O)CC[C@@](C)(CCC[C@H](C)CCC[C@H](C)CCCC(C)C)O2 [α-tocopherol] |  | reduced | blocked |

From paper PMC5438482 (Journal of Alzheimer's Disease, 2017)
